Measured values taken from ChEMBL document CHEMBL1142104, “Anti-HCV bioactivity of pseudoguaianolides from Parthenium hispitum” (J Nat Prod, 2007).

Legend:
Hepatitis C virus = assay: Antiviral activity against HCV in Huh7 cells at 2 uM by subgenomic replicon assay; type: functional, Hepacivirus hominis; conditions: Huh-7
How it was run: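 Huh-7 replicon cells (luciferase reporter), grown to 85% confluency with >95% viability, seeded at 11 000 cells/well; compound added and incubated 48 h at 37 °C. Plates cooled 30 min to room temperature, luciferase reagent added, luminescence read after 3 min. Inhibition calculated with no-cell wells as low signal and compound-free cells as high signal; duplicate testing.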

[1] = Cytotoxicity against Huh7 replicon cells; type: cell-based; conditions: human, huh-7

Row | Compound | inhibition at 2 µM (Hepatitis C virus) | Activity [1]
1 | C=C1C(=O)O[C@@H]2[C@H]1CCC(COC(=O)C(C)CC)[C@]1(O)CCC(=O)[C@@]21C (some centres undefined) | 25% | Not Active
2 | C=C1C(=O)O[C@@H]2[C@H]1CC[C@H](COC(=O)CCC)[C@]1(O)CCC(=O)[C@@]21C [HISPITOLIDE B] | 90% | Not Active
3 | C=C1C(=O)O[C@@H]2[C@H]1CC[C@H](COC(=O)C=C(C)C)[C@]1(O)CCC(=O)[C@@]21C [HISPITOLIDE D] | 98% | Not Active
4 | C=C1C(=O)O[C@@H]2[C@H]1CC[C@H](COC(=O)CC)[C@]1(O)CCC(=O)[C@@]21C [HISPITOLIDE A] | 55% | Not Active
5 | C=C1C(=O)O[C@@H]2[C@H]1CC[C@H](COC(=O)/C(C)=C\C)[C@]1(O)CCC(=O)[C@@]21C [HISPITOLIDE E] | 65% | Not Active
6 | C=C1C(=O)O[C@@H]2[C@H]1CCC(COC(=O)CC(C)C)[C@]1(O)CCC(=O)[C@@]21C (some centres undefined) | 63% | Not Active
7 | C=C1C(=O)O[C@@H]2[C@H]1CC[C@H](COC(=O)/C(C)=C/C)[C@]1(O)CCC(=O)[C@@]21C [HISPITOLIDE C] | 98% | Not Active
